What all share (assay type): functional
The test system of assay [1] is T47D. Nature of the assay: Inhibition of PR-A mRNA gene expression in human T47D cells at 100 nM by syber green assay. In short, it runs like this: (§1)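 T47D cells plated at 80,000/well without antibiotics two days before Oligofectamine transfection with agRNA duplex (25 or 100 nM final); medium changed at 24 h, harvest day 5 unless stated otherwise. TRIzol total RNA; PR mRNA by real-time PCR with SYBR Green: 50 °C 2 min, 95 °C 10 min, 40 cycles 95 °C 15 s/60 °C 1 min.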

Assay [2] concerns T47D. Nature of the assay: Inhibition of PR-B mRNA gene expression in human T47D cells at 100 nM by syber green assay. In short, it runs like this:
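T47D cells in RPMI-1640 with 10% FBS, NEAA, insulin, 37 °C, 5% CO2. Plated two days before transfection without antibiotics. Oligofectamine-mediated duplex RNA transfection at 100 nM final, medium changed at 24 h, harvest five days post-transfection. Total RNA extracted with TRIzol. hPR mRNA quantified by SYBR Green qPCR: 50 °C 2 min, 95 °C 10 min, then 40 cycles of 95 °C 15 s / 60 °C 1 min.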

Assay [3] deals with T47D. Nature of the assay: Inhibition of PR-A gene expression in human T47D cells at 25 nM by syber green assay. In short, it runs like this: as §1
Assay [4] has as its system T47D. The assay is described as follows: Inhibition of PR-B gene expression in human T47D cells at 25 nM by syber green assay. In short, it runs like this:
as §1

Molecules are shown by their SMILES.

Drawing on ChEMBL document CHEMBL1250442, “Inhibiting gene expression at transcription start sites in chromosomal DNA with antigene RNAs” (Nat Chem Biol, 2005), this text covers inhibition for five compounds.

With `Cc1cn([C@H]2C[C@H](OP(=O)(O)OC[C@H]3O[C@@H](n4cc(C)c(=O)[nH]c4=O)C[C@@H]3O)[C@@H](COP(=O)(O)O[C@H]3[C@@H](O)[C@H](n4ccc(N)nc4=O)O[C@@H]3COP(=O)(O)O[C@H]3[C@@H](O)[C@H](n4cnc5c(=O)[nH]c(N)nc54)O[C@@H]3COP(=O)(O)O[C@H]3[C@@H](O)[C@H](n4cnc5c(N)ncnc54)O[C@@H]3COP(=O)(O)O[C@H]3[C@@H](O)[C@H](n4cnc5c(=O)[nH]c(N)nc54)O[C@@H]3COP(=O)(O)O[C@H]3[C@@H](O)[C@H](n4cnc5c(N)ncnc54)O[C@@H]3COP(=O)(O)O[C@H]3[C@@H](O)[C@H](n4ccc(N)nc4=O)O[C@@H]3COP(=O)(O)O[C@H]3[C@@H](O)[C@H](n4ccc(N)nc4=O)O[C@@H]3COP(=O)(O)O[C@H]3[C@@H](O)[C@H](n4ccc(=O)[nH]c4=O)O[C@@H]3COP(=O)(O)O[C@H]3[C@@H](O)[C@H](n4cnc5c(=O)[nH]c(N)nc54)O[C@@H]3COP(=O)(O)O[C@H]3[C@@H](O)[C@H](n4cnc5c(N)ncnc54)O[C@@H]3COPO[C@H]3[C@@H](O)[C@H](n4ccc(N)nc4=O)O[C@@H]3COP(=O)(O)O[C@H]3[C@@H](O)[C@H](n4cnc5c(=O)[nH]c(N)nc54)O[C@@H]3COP(=O)(O)O[C@H]3[C@@H](O)[C@H](n4cnc5c(=O)[nH]c(N)nc54)O[C@@H]3COP(=O)(O)O[C@H]3[C@@H](O)[C@H](n4cnc5c(=O)[nH]c(N)nc54)O[C@@H]3COP(=O)(O)O[C@H]3[C@@H](O)[C@H](n4ccc(=O)[nH]c4=O)O[C@@H]3COP(=O)(O)O[C@H]3[C@@H](O)[C@H](n4ccc(N)nc4=O)O[C@@H]3COP(=O)(O)O[C@H]3[C@@H](O)[C@H](n4ccc(=O)[nH]c4=O)O[C@@H]3COP(=O)(O)O[C@H]3[C@@H](O)[C@H](n4ccc(N)nc4=O)O[C@@H]3COP(=O)(O)O[C@H]3[C@@H](O)[C@H](n4ccc(=O)[nH]c4=O)O[C@@H]3CO)O2)c(=O)[nH]c1=O` (some centres not stated), the inhibition at 0.1 µM with T47D [1] and in the assay on T47D [2] was less than 20% throughout.

For the compound `Cc1cn([C@@H]2O[C@H](COP(=O)(O)O[C@H]3C[C@H](n4cc(C)c(=O)[nH]c4=O)O[C@@H]3COP(=O)(O)O[C@H]3[C@@H](O)[C@H](n4ccc(N)nc4=O)O[C@@H]3COP(=O)(O)O[C@H]3[C@@H](O)[C@H](n4cnc5c(=O)[nH]c(N)nc54)O[C@@H]3COP(=O)(O)O[C@H]3[C@@H](O)[C@H](n4cnc5c(N)ncnc54)O[C@@H]3COP(=O)(O)O[C@H]3[C@@H](O)[C@H](n4ccc(N)nc4=O)O[C@@H]3COP(=O)(O)O[C@H]3[C@@H](O)[C@H](n4cnc5c(N)ncnc54)O[C@@H]3COP(=O)(O)O[C@H]3[C@@H](O)[C@H](n4ccc(N)nc4=O)O[C@@H]3COP(=O)(O)O[C@H]3[C@@H](O)[C@H](n4ccc(N)nc4=O)O[C@@H]3COP(=O)(O)O[C@H]3[C@@H](O)[C@H](n4ccc(=O)[nH]c4=O)O[C@@H]3COP(=O)(O)O[C@H]3[C@@H](O)[C@H](n4cnc5c(=O)[nH]c(N)nc54)O[C@@H]3COP(=O)(O)OC3[C@@H](O)[C@H](n4cnc5c(N)ncnc54)O[C@@H]3COP(=O)(O)O[C@H]3[C@@H](O)[C@H](n4ccc(N)nc4=O)O[C@@H]3COP(=O)(O)O[C@H]3[C@@H](O)[C@H](n4cnc5c(=O)[nH]c(N)nc54)O[C@@H]3COP(=O)(O)O[C@H]3[C@@H](O)[C@H](n4cnc5c(=O)[nH]c(N)nc54)O[C@@H]3COP(=O)(O)O[C@H]3[C@@H](O)[C@H](n4cnc5c(=O)[nH]c(N)nc54)O[C@@H]3COP(=O)(O)O[C@H]3[C@@H](O)[C@H](n4ccc(=O)[nH]c4=O)O[C@@H]3COP(=O)(O)O[C@H]3[C@@H](O)[C@H](n4ccc(N)nc4=O)O[C@@H]3COP(=O)(O)O[C@H]3[C@@H](O)[C@H](n4ccc(=O)[nH]c4=O)O[C@@H]3COP(=O)(O)O[C@H]3[C@@H](O)[C@H](n4cnc5c(=O)[nH]c(N)nc54)O[C@@H]3COP(=O)(O)O[C@H]3[C@@H](O)[C@H](n4ccc(=O)[nH]c4=O)O[C@@H]3CO)[C@@H](O)[C@H]2O)c(=O)[nH]c1=O` (some centres not stated), the inhibition at 0.025 µM with T47D [3] stood at 53%; in the assay on T47D [4], 75%. In addition, the inhibition at 0.1 µM stood at 67% with T47D [1] and 91% with T47D [2].

For the compound `Cc1cn([C@H]2C[C@H](OP(=O)(O)OC[C@H]3O[C@@H](n4cc(C)c(=O)[nH]c4=O)C[C@@H]3O)[C@@H](COP(=O)(O)O[C@H]3[C@@H](O)[C@H](n4ccc(N)nc4=O)O[C@@H]3COP(=O)(O)O[C@H]3[C@@H](O)[C@H](n4cnc5c(=O)[nH]c(N)nc54)O[C@@H]3COP(=O)(O)O[C@H]3[C@@H](O)[C@H](n4cnc5c(N)ncnc54)O[C@@H]3COP(=O)(O)O[C@H]3[C@@H](O)[C@H](n4ccc(N)nc4=O)O[C@@H]3COP(=O)(O)O[C@H]3[C@@H](O)[C@H](n4cnc5c(N)ncnc54)O[C@@H]3COP(=O)(O)O[C@H]3[C@@H](O)[C@H](n4cnc5c(=O)[nH]c(N)nc54)O[C@@H]3COP(=O)(O)O[C@H]3[C@@H](O)[C@H](n4ccc(N)nc4=O)O[C@@H]3COP(=O)(O)O[C@H]3[C@@H](O)[C@H](n4ccc(=O)[nH]c4=O)O[C@@H]3COP(=O)(O)O[C@H]3[C@@H](O)[C@H](n4cnc5c(=O)[nH]c(N)nc54)O[C@@H]3COP(=O)(O)O[C@H]3[C@@H](O)[C@H](n4cnc5c(N)ncnc54)O[C@@H]3COP(=O)(O)O[C@H]3[C@@H](O)[C@H](n4ccc(N)nc4=O)O[C@@H]3COP(=O)(O)O[C@H]3[C@@H](O)[C@H](n4ccc(N)nc4=O)O[C@@H]3COP(=O)(O)O[C@H]3[C@@H](O)[C@H](n4cnc5c(=O)[nH]c(N)nc54)O[C@@H]3COP(=O)(O)O[C@H]3[C@@H](O)[C@H](n4ccc(N)nc4=O)O[C@@H]3COP(=O)(O)O[C@H]3[C@@H](O)[C@H](n4ccc(=O)[nH]c4=O)O[C@@H]3COP(=O)(O)O[C@H]3[C@@H](O)[C@H](n4ccc(N)nc4=O)O[C@@H]3COP(=O)(O)O[C@H]3[C@@H](O)[C@H](n4ccc(=O)[nH]c4=O)O[C@@H]3COP(=O)(O)O[C@H]3[C@@H](O)[C@H](n4cnc5c(=O)[nH]c(N)nc54)O[C@@H]3COP(=O)(O)O[C@H]3[C@@H](O)[C@H](n4ccc(=O)[nH]c4=O)O[C@@H]3CO)O2)c(=O)[nH]c1=O`, the inhibition at 0.1 µM in the assay with T47D [1] and with T47D [2] was less than 20% each time.

Take `Cc1cn([C@H]2C[C@H](OP(=O)(O)OC[C@H]3O[C@@H](n4cnc5c(=O)[nH]c(N)nc54)C[C@@H]3OP(=O)(O)OC[C@H]3O[C@@H](n4cc(C)c(=O)[nH]c4=O)C[C@@H]3OP(=O)(O)OC[C@H]3O[C@@H](n4ccc(N)nc4=O)C[C@@H]3OP(=O)(O)OC[C@H]3O[C@@H](n4cc(C)c(=O)[nH]c4=O)C[C@@H]3OP(=O)(O)OC[C@H]3O[C@@H](n4cnc5c(=O)[nH]c(N)nc54)C[C@@H]3OP(=O)(O)OC[C@H]3O[C@@H](n4cnc5c(=O)[nH]c(N)nc54)C[C@@H]3OP(=O)(O)OC[C@H]3O[C@@H](n4ccc(N)nc4=O)C[C@@H]3OP(=O)(O)OC[C@H]3O[C@@H](n4ccc(N)nc4=O)C[C@@H]3OP(=O)(O)OC[C@H]3O[C@@H](n4cnc5c(N)ncnc54)C[C@@H]3OP(=O)(O)OC[C@H]3O[C@@H](n4cnc5c(=O)[nH]c(N)nc54)C[C@@H]3OP(=O)(O)OC[C@H]3O[C@@H](n4cc(C)c(=O)[nH]c4=O)C[C@@H]3OP(=O)(O)OC[C@H]3O[C@@H](n4ccc(N)nc4=O)C[C@@H]3OP(=O)(O)OC[C@H]3O[C@@H](n4ccc(N)nc4=O)C[C@@H]3OP(=O)(O)OC[C@H]3O[C@@H](n4cnc5c(N)ncnc54)C[C@@H]3OP(=O)(O)OC[C@H]3O[C@@H](n4ccc(N)nc4=O)C[C@@H]3OP(=O)(O)OC[C@H]3O[C@@H](n4cnc5c(N)ncnc54)C[C@@H]3OP(=O)(O)OC[C@H]3O[C@@H](n4cnc5c(=O)[nH]c(N)nc54)C[C@@H]3OP(=O)(O)OC[C@H]3O[C@@H](n4ccc(N)nc4=O)C[C@@H]3O)[C@@H](CO)O2)c(=O)[nH]c1=O`: the inhibition at 0.1 µM in the assay with T47D [1] and in the assay with T47D [2] was less than 20% each time.

For the compound `Cc1cn([C@H]2C[C@H](OP(=O)(O)OC[C@H]3O[C@@H](n4cnc5c(=O)[nH]c(N)nc54)C[C@@H]3OP(=O)(O)OC[C@H]3O[C@@H](n4cc(C)c(=O)[nH]c4=O)C[C@@H]3OP(=O)(O)OC[C@H]3O[C@@H](n4ccc(N)nc4=O)C[C@@H]3OP(=O)(O)OC[C@H]3O[C@@H](n4cc(C)c(=O)[nH]c4=O)C[C@@H]3OP(=O)(O)OC[C@H]3O[C@@H](n4cnc5c(=O)[nH]c(N)nc54)C[C@@H]3OP(=O)(O)OC[C@H]3O[C@@H](n4cnc5c(=O)[nH]c(N)nc54)C[C@@H]3OP(=O)(O)OC[C@H]3O[C@@H](n4ccc(N)nc4=O)C[C@@H]3OP(=O)(O)OC[C@H]3O[C@@H](n4ccc(N)nc4=O)C[C@@H]3OP(=O)(O)OC[C@H]3O[C@@H](n4cnc5c(N)ncnc54)C[C@@H]3OP(=O)(O)OC[C@H]3O[C@@H](n4cnc5c(=O)[nH]c(N)nc54)C[C@@H]3OP(=O)(O)OC[C@H]3O[C@@H](n4cc(C)c(=O)[nH]c4=O)C[C@@H]3OP(=O)(O)OC[C@H]3O[C@@H](n4ccc(N)nc4=O)C[C@@H]3OP(=O)(O)OC[C@H]3O[C@@H](n4ccc(N)nc4=O)C[C@@H]3OP(=O)(O)OC[C@H]3O[C@@H](n4cnc5c(N)ncnc54)C[C@@H]3OP(=O)(O)OC[C@H]3O[C@@H](n4ccc(N)nc4=O)C[C@@H]3OP(=O)(O)OC[C@H]3O[C@@H](n4cnc5c(N)ncnc54)C[C@@H]3OP(=O)(O)OC[C@H]3O[C@@H](n4cnc5c(=O)[nH]c(N)nc54)C[C@@H]3OP(=O)(O)OC[C@H]3O[C@@H](n4ccc(N)nc4=O)C[C@@H]3OP(=O)(O)OC[C@H]3O[C@@H](n4cc(C)c(=O)[nH]c4=O)C[C@@H]3OP(=O)(O)OC[C@H]3O[C@@H](n4cc(C)c(=O)[nH]c4=O)C[C@@H]3O)[C@@H](CO)O2)c(=O)[nH]c1=O`, the inhibition at 0.1 µM with T47D [1] and with T47D [2] was less than 20% in each case.

Usually inhibition stands for the drop in the measured response relative to a control, in per cent.
